Screening results deposited in PubChem BioAssay by The Scripps Research Institute Molecular Screening Center.
An excerpt weighted towards active compounds, which were near 4.5% of everything screened.
CHO parental Ca = counter-screen for OX1R antagonists: effect in parental CHO cells; parental CHO-K1, ATP-induced calcium, Fluo-8 fluorescence; inhibition, % at 5.6 µM; actives 0.63% (n = 330,000); AID 463079;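 active = inhibition above that plate's mean sample inhibition plus 3 SD, cut at about 26% in these data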;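 note: 0% = ATP-challenged DMSO wells and 100% = DMSO wells without ATP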
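Test system: parental CHO cells; detection: calcium-sensitive Fluo-8 fluorescence; evaluation: percent inhibition of calcium signal; also added: ATP as calcium-mobilizing challenge; repeats: one well per compound; control set: ATP-challenged DMSO wells low, unchallenged DMSO wells high; compound: single nominal dose of 5.6 µM per compound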
OX1R antag-1 = OX1R (human) antagonism; OX1R-expressing cells, FRET antagonist read-out; inhibition, % at 6.6 µM; actives 1.8% (n = 330,000); AID 485270; O43613; in the data active = inhibition mostly above about 38%, no sharp cut-off; inactive = mostly below about 40%;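 note: 0% = agonist challenge alone and 100% = reference antagonist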
Target sequence (O43613 whole entry, looked up): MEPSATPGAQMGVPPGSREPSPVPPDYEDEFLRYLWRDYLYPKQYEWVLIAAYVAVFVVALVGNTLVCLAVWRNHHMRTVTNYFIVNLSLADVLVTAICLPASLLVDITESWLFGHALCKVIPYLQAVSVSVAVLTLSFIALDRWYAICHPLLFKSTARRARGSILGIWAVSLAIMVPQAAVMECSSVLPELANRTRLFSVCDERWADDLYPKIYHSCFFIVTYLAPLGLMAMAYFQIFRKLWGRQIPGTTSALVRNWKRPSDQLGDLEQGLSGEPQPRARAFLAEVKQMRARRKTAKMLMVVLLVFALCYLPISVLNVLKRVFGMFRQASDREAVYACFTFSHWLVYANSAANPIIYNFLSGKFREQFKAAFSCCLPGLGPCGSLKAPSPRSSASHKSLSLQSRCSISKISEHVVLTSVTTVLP
TAAR1 ag = human TAAR1 agonism; Q96RJ0; CHO RD-HGA16 TAAR1, Fluo-8 calcium fluorescence; vehicle wells 0%, saturating PEA agonist 100%; activation, % at 3 µM; actives 0.99% (n = 360,000); AID 624467;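 active = activation above the mean activation of all test compounds in the run plus 3 SD, cut at about 38% in these data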
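System: CHO RD-HGA16 cells carrying human TAAR1 plus Gα16; Incubation: 17-24 h seeding, 75 min 37 °C dye, 30 min RT; Measured by: Fluo-8 fluorescence, 5 s baseline then 140 s kinetic read; Control set: DMSO and PEA EC100; Replication: single well for each compound.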
OX1R antag-2 = human HCRTR1 antagonism; O43613; CHO/OX1R cells, Fluo-8 calcium fluorescence, orexin A; inhibition, % at 5 µM; actives 0.43% (n = 330,000);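 active = inhibition above its plate's threshold, mean inhibition of all tested compounds on the plate plus 3 SD, cut at about 37% in these data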;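 note: 0% = orexin A challenge wells and 100% = SB-334867-A antagonist wells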
GPR7 antag = blocks human GPR7 receptor signaling; GPR7-expressing cells, fluorescence antagonist assay; P48145; actives 1.1% (n = 290,000); AID 1861; inhibition, % at 4.4 µM; in the data active = inhibition above about 16%, passing the limit was not always enough;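 note: cells stimulated with the agonist NPW; 0% = agonist with vehicle and 100% = vehicle without agonist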
TAAR1 antag = human TAAR1 antagonism; Q96RJ0; CHO RD-HGA16 TAAR1, Fluo-8 calcium fluorescence, antagonist; inhibition, % at 3 µM; actives 1.5% (n = 360,000);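 active = inhibition above a per-plate cutoff, the mean inhibition of test compounds on that plate plus 3 SD, cut at about 49% in these data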;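 note: 0% = DMSO plus EC80 beta-PEA response and 100% = DMSO alone without agonist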
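Material: RD-HGA16 CHO cells with stable hTAAR1 and Gα16; Dosing: single nominal final test compound concentration of 3 µM; Schedule: seeding 17-24 h prior, 75-min 37 °C, 30-min RT dye loading; Detection: kinetic Fluo-8 calcium fluorescence measurement; Measure: % inhibition from peak post-agonist over basal fluorescence ratio; Benchmarks: vehicle and agonist controls.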
Numbers without * were called inactive; . = not tested or not shown.

SMILES	CHO parental Ca	OX1R antag-1	TAAR1 ag	OX1R antag-2	GPR7 antag	TAAR1 antag
CCOC(=O)/C=C1/SCC(=O)N1CCOc1cccc(Br)c1	.	.	1	.	.	-16
CCS(=O)c1ccccc1C(=O)OC(C)C(=O)Nc1ccc(S(=O)(=O)N2CCCC2)cc1 (centres undefined)	4	11	1	-10	.	-30
CCOC(=O)C1=C(C(=O)OCC)C2N(Cc3ccc(C(F)(F)F)cc3)c3ccccc3[C@@]23C[C@@H](C(=O)OC)N(S(=O)(=O)c2ccc(OC)cc2)C3=N1 (some centres undefined)	.	.	1	.	.	-20
O=C(COC(=O)/C=C/c1cccc(Cl)c1)NCCC1=CCCCC1	0	12	39*	-31	-10	32
CC(=O)Nc1ccc(S(=O)(=O)NCC(=O)OCC(=O)N2CC(C)OC(C)C2)cc1 (centres undefined)	-8	-3	14	-15	.	4
O=[N+]([O-])c1cnccc1Nc1cccc(F)c1	-6	75*	0	-8	-9	5
Cc1cc(Sc2ccc([N+](=O)[O-])cn2)ccc1Br	-16	7	-2	-12	.	-13
CCc1ccc(CNC(=O)CCCn2c(=O)c3cccn3c3cccnc32)cc1	-25	10	2	-16	-7	-31
O=C(CCCCCCCC(=O)c1ccccc1)c1ccccc1	-10	20	2	-22	7	20
Cc1nn(-c2ccccc2)c(C)c1NC(=O)COC(=O)c1ccccc1	-12	2	6	-7	.	12
Cc1cc(C)c(C(=O)COC(=O)c2cc([N+](=O)[O-])ccc2NCCO)cc1C	-12	22	0	-20	1	11
c1ccc2c(c1)CCN(c1nc3ccccc3n3cnnc13)C2	-15	53*	15	-17	-6	13
CC1CCC(C(C)C)C(OC(=O)Cn2c(-c3ccc(F)cc3)[n+](C)c3ccccc32)C1 (centres undefined)	14	15	3	-5	54*	-2
COc1ccc(S(=O)(=O)Nc2ccc(O)c3ccccc23)cc1	-9	43*	7	-15	-10	14
CCC(=O)Nc1ccc(OCC2CCCO2)cc1 (centres undefined)	-2	5	2	5	-14	-8
Cc1cc(C(=O)Nc2ccc(F)cc2C)n(-c2ccccc2)n1	-6	8	2	-13	-14	-1
O=[N+]([O-])c1cc(S(=O)(=O)N2CCCC2)ccc1NCCCN1CCOCC1	-10	51*	6	-18	-6	-33
CN(C)c1ccc(N=Nc2ccccc2C(=O)OCC(=O)NCC2CCCCC2)cc1	21	23	1	-23	-17	2
Cc1cc(NC(=O)CCC(=O)N(Cc2ccco2)C(C(=O)NC2CCCC2)c2ccc(F)cc2)no1 (centres undefined)	-26	47*	-2	-18	11	4
CCOC(=O)CCCCCCCCC(=O)Nc1ccc(-n2[nH]c(=O)cc2C)cc1	.	.	44*	.	.	2
CCN(CCNC(=O)Nc1ccc(Cl)cc1)c1ccccc1	55*	118*	7	64*	5	2
CC(=O)NCCNc1nc(NCc2cccs2)nc2ccsc12	.	.	34	.	.	23
CS(=O)(=O)c1ccc(Sc2nc3ccccc3[nH]2)c([N+](=O)[O-])c1	-9	44*	2	-34	-9	9
Cc1ccc(C2c3[nH]c4ccccc4c3C[C@H]3C(=O)N(c4ccccc4C(=O)N4CCC(C(=O)O)CC4)C(=O)N23)cc1 (some centres undefined)	-3	3	1	11	-8	-50
Cc1ccc(-c2csc(NC(=O)c3cccc(N4C(=O)CCC4=O)c3)n2)o1	-9	12	.	-23	-1	.
SMILES	CHO parental Ca	OX1R antag-1	TAAR1 ag	OX1R antag-2	GPR7 antag	TAAR1 antag
Cc1cc(C(=O)CSc2nc3ccccc3c(=O)[nH]2)c(C)n1CC1CCCO1 (centres undefined)	60*	31	7	25	-5	27
CCOC(CCNC(=O)c1cc(-c2cccs2)nc2ccccc12)OCC	-14	14	19	-29	-13	49*
COc1cccc(/C=N/Nc2nc3ccccc3n3cnnc23)c1O	-2	67*	5	-6	-10	-1
N#CC1=C(N)N2C(=C(C#N)C1c1ccc(Br)cc1)Nc1ccccc12 (centres undefined)	14	76*	12	-2	9	41
COc1ccccc1C(=O)NC(=O)COC(=O)CN1C(=O)NC2(CCCCC2C)C1=O (centres undefined)	-6	2	0	-6	.	-10
N#C/C(=C/c1ccncc1)c1nc2ccccc2s1	44*	15	4	51*	1	-1
COCCn1c(CNc2ccc(F)cc2)nnc1SCC(=O)Nc1ccc(OC)cc1OC	-14	18	4	-27	-2	2
CC(C)CNC(=S)N1CCN(c2nc(-c3ccc(Cl)cc3)cs2)CC1	39*	34	-2	-1	-7	34
COc1ccc2oc(=O)c(C(=O)NC3CCCCCC3)cc2c1	-11	6	7	-30	-2	-13
COc1ccc(COc2cc(-c3cccc(OC)c3)nc3ccc(NC(=O)c4ccc(Cl)cc4)cc23)cc1	8	21	8	-20	-6	26
O=C(N[C@H](C(=O)N1CCC[C@H]1C(=O)NC1CCCC1)C1CCCCC1)c1ccc(Cl)c(Cl)c1	.	.	-3	.	.	-16
C=CCOCCN(C)C1=NS(=O)(=O)c2cc([N+](=O)[O-])ccc21	-3	72*	1	-5	-3	13
O=C(CSc1nnc(COc2ccc(Cl)cc2)o1)N(c1ccccc1)C1CCS(=O)(=O)C1 (centres undefined)	.	.	5	.	.	-6
CCCn1c(SCC(=O)N2N=C3/C(=C/c4ccc(OC)cc4)CCCC3C2c2ccc(OC)cc2)n[nH]c1=O (centres undefined)	13	-14	49*	11	20*	50*
Cc1ccc(/C=C2\SC(N3CCN(C(c4ccccc4)c4ccccc4)CC3)=NC2=O)o1	-28	11	2	-12	-10	1
CC(C)(C)S(=O)N1Cc2cc(C(=O)N[C@@H]3CCN(Cc4ccccc4)C3)nc(-c3cccc(-c4cc5ccccc5o4)c3)c2[C@@H]1CCO (some centres undefined)	.	.	13	.	.	59*
CC(C)n1c(CN(C)Cc2ccccc2)nc2c1c(=O)n(C)c(=O)n2C	69*	54*	10	16	28	31
COc1ccc(NS(=O)(=O)c2ccc(NC(=O)Cc3cccs3)cc2)cc1	6	12	41*	16	4	15
CC(=O)Nc1ccccc1Nc1cc(C#N)c(C#N)cc1[N+](=O)[O-]	1	58*	8	-17	1	9
Cc1cccc(OCc2nnc(SCC(=O)N(C(C)C)C(C)C)n2Cc2ccco2)c1C	-36	36*	15	8	-4	-12
Nn1c(SCC(=O)NC2CCS(=O)(=O)C2)nc2scc(-c3ccccc3)c2c1=O (centres undefined)	-14	3	0	-14	.	3
